{"source": "paper PMC7684765", "about": "(Journal of medicinal chemistry, 2020)", "key": {"HT-22 neuronal cells": {"system": "HT-22 neuronal cells", "assay": "HT-22 cell toxicity study", "assay_type": "cell-based", "conditions": "up to 50 μM", "how_it_was_run": "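HT-22 neuronal cells were grown in high-glucose DMEM with 10% FBS and 1% antibiotic-antimycotic at 37 °C and 5% CO2. Cells were seeded at 2000 per well. After 12 h, serially diluted test compound was added for 48 h. […] Readings were background-subtracted and normalized to control wells.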"}, "[1]": {"system": "6 Hz mouse seizure model at 22 mA", "assay": "6 Hz 22 mA mouse seizure model", "assay_type": "in vivo", "conditions": "up to 400 mg/kg"}, "PAINS exclusion assay": {"assay": "PAINS exclusion assay", "assay_type": "physicochemical", "conditions": "up to 24 h"}, "[2]": {"system": "ATP levels in HT-22 cells", "conditions": "5 μM; cited from earlier work"}, "zebrafish": {"system": "zebrafish", "conditions": "cited from earlier work"}, "[3]": {"system": "PTZ-induced seizures in zebrafish larvae", "conditions": "20 μM; cited from earlier work"}, "[4]": {"system": "6 Hz 32 mA mouse seizure model", "conditions": "6 Hz 32 mA mouse model, at 15 min; cited from earlier work"}, "[5]": {"system": "6 Hz 44 mA mouse seizure model", "conditions": "cited from earlier work"}, "[6]": {"conditions": "two hours; cited from earlier work"}, "[7]": {"system": "6 Hz 32 mA mouse seizure model", "assay": "6 Hz 32 mA mouse seizure test", "assay_type": "in vivo", "conditions": "ip"}, "[8]": {"system": "6 Hz 44 mA mouse seizure model", "assay": "6 Hz 44 mA mouse seizure test", "assay_type": "in vivo", "conditions": "ip, 400 mg/kg"}, "MES-induced seizures": {"system": "MES-induced seizures", "assay": "Maximal electroshock", "assay_type": "in vivo", "conditions": "MES model, mouse, ip, 350 mg/kg", "how_it_was_run": "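Male CF-1 mice, 8 per group per dose, received test compound ip as a suspension in 0.5% HPMC, 1 h before stimulation. Tetracaine (0.5%) in electrolyte was applied to the eyes. A 60 Hz, 50 mA alternating current was delivered through corneal electrodes […]. Animals without hindlimb tonic extension were scored protected. Results are given as N/F, and ED50 was calculated by probit analysis.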"}, "s.c. PTZ mouse model": {"system": "s.c. PTZ mouse model", "assay": "Subcutaneous pentylenetetrazole", "assay_type": "in vivo", "conditions": "ip, 450 mg/kg, 1 h", "how_it_was_run": "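Test compound was suspended in 0.5% HPMC and given ip to male CF-1 mice, 8 per group per dose. One hour later, 85 mg/kg PTZ was injected subcutaneously into the midline of the neck. Mice showing no spasms or twitching were scored protected.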"}, "[9]": {"system": "motor impairment (mouse rotarod assay)", "assay": "Behavioral toxicity in mice", "assay_type": "in vivo", "conditions": "acute (~1h) observation period, dose up to 800 mg/kg"}, "Pharmacokinetics in mice": {"assay": "Pharmacokinetics in mice", "assay_type": "in vivo", "conditions": "Mus musculus, read-out: free EC50 in mice"}, "[10]": {"system": "recurrent epileptiform discharges (REDs) in brain slices from the kainite-induced status epilepticus model", "assay": "Spontaneous recurrent epileptiform discharges", "conditions": "brain slices in vitro"}, "[11]": {"assay": "Lethality and other treatment effects in mice seizure models", "assay_type": "in vivo", "conditions": "CF-1, mouse, in vivo, intraperitoneal"}, "mice": {"system": "mice", "assay": "Lethality and other treatment effects in mice seizure models", "assay_type": "in vivo", "conditions": "mice"}}, "note": "“Also recorded” adds a separate entry of the source. Like-named read-outs stand apart in the source and are kept apart here."}
{"smiles": "O=C1C=C(NCCC2CCC2)C(=O)c2ccccc21", "note": "[3l, 2-((2-cyclobutylethyl)amino)naphthalene-1,4-dione]", "values": [{"measurement": "toxicity in HT-22 cells (in words)", "setting": "HT-22 neuronal cells", "value": "do not display obvious toxicity"}, {"measurement": "seizure protection", "setting": "[1]", "value": "without full seizure protection"}]}
{"smiles": "CC1=CC(=O)c2ccccc2C1=O", "note": "[VK3]", "values": [{"measurement": "reaction with 2-mercaptoethanol (Michael reaction)", "setting": "PAINS exclusion assay", "value": "rapidly reacts"}, {"measurement": "effect on ATP levels", "setting": "[2]", "value": "can increase ATP levels"}, {"measurement": "lethal dose", "setting": "zebrafish", "value": 7, "unit": "µM"}]}
{"smiles": "C#CCNC1=CC(=O)c2ccccc2C1=O", "note": "[2h]", "values": [{"measurement": "anti-seizure activity", "setting": "[3]", "value": "clear anti-seizure activity"}, {"measurement": "seizure protection", "setting": "[4]", "value": "full protection"}, {"measurement": "seizure protection", "setting": "[5]; 6 Hz 44 mA mouse model", "value": "no longer protective; also recorded: did not show any protection"}, {"measurement": "effect on ATP levels", "setting": "[2]", "value": "can increase ATP levels"}, {"measurement": "stability in mouse serum", "setting": "[6]", "value": "no catabolic conversion"}, {"measurement": "toxicity", "setting": "zebrafish; 20 μM", "value": "no observable toxicity"}]}
{"smiles": "CC(C)CCNC1=CC(=O)c2ccccc2C1=O", "note": "[3d, 2-(isopentylamino)naphthalene-1,4-dione]", "values": [{"measurement": "toxicity in HT-22 cells (in words)", "setting": "HT-22 neuronal cells", "value": "do not display obvious toxicity; also recorded: does not show obvious toxicity"}, {"measurement": "seizure protection", "setting": "[7]; 400 mg/kg", "value": "full protection"}, {"measurement": "ED50 value (EC50)", "setting": "[7]; time of test 1 h", "value": 152.7, "unit": "mg/kg"}, {"measurement": "seizure protection", "setting": "[8]", "value": "full protection"}, {"measurement": "seizure protection", "setting": "MES-induced seizures", "value": "full protection"}, {"measurement": "animals protected", "setting": "s.c. PTZ mouse model", "value": "6 out of 8"}, {"measurement": "motor impairment (mouse rotarod assay)", "setting": "[9]", "value": "does not show signs of major motor impairment"}, {"measurement": "EC50", "setting": "Pharmacokinetics in mice", "value": "~123", "unit": "nM"}, {"measurement": "reaction with 2-mercaptoethanol (Michael reaction)", "setting": "PAINS exclusion assay", "value": "does not react"}, {"measurement": "effect on spontaneous REDs", "setting": "[10]", "value": "does not attenuate"}, {"measurement": "LD50 at 24 h", "setting": "[11]", "value": "> 800", "unit": "mg/kg"}, {"measurement": "doses lethal in some animals", "setting": "mice; after electric stimulation, after 24h (data not shown)", "value": "greater than 500 mg/kg"}, {"measurement": "other effects of treatment observed", "setting": "mice; at time of treatment and ~1 h observation period (data not shown)", "value": "writhing (abdominal constriction); also recorded: discolored urine and lethargy"}]}
{"smiles": "CC[C@@H](C(N)=O)N1CCCC1=O", "note": "[Levetiracetam]", "values": [{"measurement": "6 Hz 44 mA ED50", "setting": "[5]; 6 Hz 44 mA seizure model", "value": "over 1000 mg/kg"}]}
